Data from ChEMBL document CHEMBL4152210, “Design, synthesis, anti-lung cancer activity, and chemosensitization of tumor-selective MCACs based on ROS-mediated JNK pathway activation and NF-κB pathway inhibition” (Eur J Med Chem, 2018).
Calls of active or inactive are those of the source. The rule behind the calls is not given here.

Experiments:
A549 [1] = assay: Chemosensitization activity in human A549 cells assessed as inhibition of clonogenic growth at 1 uM in presence of 0.25 uM cisplatin incubated for 2 days followed by replacement of growth media and measured after 8 days by crystal violet staining-based assay relative to control; type: functional
Method in brief: (§1)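 A549 seeded at 1000 cells per well in 6-well plates, exposed to drug alone or combined with cisplatin or 5-Fu over a concentration series. Drug-containing medium replaced after 2 days. After a further 8 days, fixed with 1% methanol/1% formaldehyde and stained with 0.5% crystal violet. Percent inhibition at each concentration calculated relative to control.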

A549 [2] = assay: Induction of ROS generation in human A549 cells at 10 uM after 12 hrs by DCFDA staining based flow cytometric analysis; type: functional, cell-based; conditions: in the assay text read “after 9 hrs” for “after 12 hrs”
Method in brief: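 A549 (6 × 10^5 per 60 mm dish) exposed to 10 µM over a time course up to 12 h, or at 1, 5 or 10 µM for 9 h. Optional NAC (5 mM) pretreatment for 1 h before 10 µM for 9 h. Cells loaded with DCF-DA (10 µM) for 30 min at 37 °C in the dark, washed, and read by flow cytometry.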

A549 [3] = assay: Induction of apoptosis in human A549 cells assessed as increase in caspase-3 level after 24 hrs by Western blot analysis; type: functional, cell-based
L02 = assay: Cytotoxicity against human HL7702 cells assessed as reduction in cell viability after 72 hrs by MTT assay; type: cell-based; conditions: L02, 72 h
Method in brief: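 Cells in RPMI 1640 with 10% heat-inactivated FBS and penicillin/streptomycin at 37 °C, 5% CO2. Seeded at 4000 per well, adhered overnight, then exposed to graded compound concentrations in triplicate wells for 72 h. MTT (5 mg/mL stock) added for 4 h, dissolved in DMSO, A490 read. IC50 is the concentration reducing viability by 50% versus untreated control.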

A549 [4] = assay: Chemosensitization activity in human A549 cells assessed as inhibition of clonogenic growth at 0.25 uM in presence of 9 uM cisplatin incubated for 2 days followed by replacement of growth media and measured after 8 days by crystal violet staining-based assay relative to control; type: functional; method in brief: as §1
A549 [5] = assay: Induction of apoptosis in human A549 cells at 10 uM preincubated with NAC for 1 hr followed by compound addition and measured after 24 hrs by Annexin V-FITC/propidium iodide staining based flow cytometric analysis; type: functional, cell-based
Method in brief: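 A549 treated 24 h at 1, 5 or 10 µM, with BMS345541 20 µM as control. Inhibitor arms pretreated 1 h with NAC (5 mM) or SP600125 (10 µM) before 10 µM. Cells harvested with EDTA-free trypsin, stained with FITC Annexin V and PI for 15 min at room temperature in the dark, analysed by flow cytometry.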

A549 [6] = assay: Induction of apoptosis in human A549 cells assessed as increase in Bax level at 1 to 10 uM after 24 hrs by Western blot analysis; type: functional, cell-based
Method in brief: (§2)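 A549 treated at 1, 5 or 10 µM, or with BMS345541 (20 µM), for 24 h. Cleaved PARP and Bax detected by western blot (10% SDS-PAGE, PVDF, 5% milk block, HRP secondary).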

A549 [7] = assay: Induction of apoptosis in human A549 cells assessed as increase in PARP level after 24 hrs by Western blot analysis; type: functional, cell-based; method in brief: as §2

In the case of `COc1cc(/C=C2\CN(C)C/C(=C\c3cc(OC)c(OC)c(OC)c3)C2=O)cc(OC)c1OC`, the “inhibition (INH)” value (A549 [1]) is reported as 90%, the Activity (A549 [2]) is reported as “Dose-dependent effect” and the Activity (A549 [3]) is reported as “Dose-dependent effect”. The IC50 (L02) was 26.4 µM, the “inhibition (INH)” value (A549 [4]) was 99% and the Activity (A549 [5]) was “inactive”. The Activity (A549 [6]) was “Active” and the Activity (A549 [7]) was “Dose-dependent effect”.
